# High-throughput results from PubChem.
# Rows were chosen to be rich in hits. Some 3.4% of all compounds tested hit in one or more screens of this group.
# TRPML3 agonist – agonists of human TRPML3 channel; HEK293 TRPML3-YFP, Fluo-8 calcium fluorescence; 100% = the carbachol control signal; AID 1448; activation, % at 3 µM; hit rate 0.29% among 220,000;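 active = activation above its plate's cutoff, the mean activation of the plate's test wells plus 3 SD, cut at about 12% in these data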;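 also: 0% = DMSO only wells and 100% = carbachol wells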
#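 Test system: HEK293 cells stably carrying human TRPML3-YFP; Doses: single dose, 3 µM final nominal compound, 0.3% DMSO final; Schedule: dye loading 1 h 37 °C then 30 min ambient, 125 s read; Technique: Fluo-8 calcium fluorescence; Benchmarks: high control carbachol 87 µM, low control DMSO.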
# GPR7 antagonist – antagonists of human GPR7 (neuropeptides B/W receptor 1). P48145. GPR7-expressing cells, fluorescence antagonist assay. inhibition, % at 4.4 µM. hit rate 1.1% among 290,000. AID 1861; in the data active = inhibition above about 16%, passing the limit was not always enough;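 also: cells stimulated with the agonist NPW; 0% = agonist with vehicle and 100% = vehicle without agonist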
# Target sequence (P48145 whole entry, looked up): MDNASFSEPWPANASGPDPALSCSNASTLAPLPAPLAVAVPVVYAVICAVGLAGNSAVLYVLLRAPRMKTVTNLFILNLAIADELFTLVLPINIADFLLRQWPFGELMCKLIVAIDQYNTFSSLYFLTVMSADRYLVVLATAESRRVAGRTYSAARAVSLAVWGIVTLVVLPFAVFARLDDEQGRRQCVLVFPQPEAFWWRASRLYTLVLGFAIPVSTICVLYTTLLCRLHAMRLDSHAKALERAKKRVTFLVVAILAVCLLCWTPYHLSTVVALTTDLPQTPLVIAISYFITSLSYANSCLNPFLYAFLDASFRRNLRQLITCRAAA
# zfTRPN1 agonist – activates the zebrafish TRPN1 channel. HEK293 zebrafish TRPN1-YFP, Fluo-8 calcium fluorescence; 100% = response to 87 µM carbachol. hit rate 0.18% among 220,000. activation, % at 3 µM;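 active = activation above its plate's cutoff, the mean activation of test wells on that plate plus 3 SD, cut at about 19% in these data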;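 also: 0% = DMSO alone and 100% = 87 µM carbachol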
#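 Control set: carbachol 87 µM as high control, DMSO as low control; system: HEK293 stable line with zebrafish TRPN1-YFP; read-out: % activation versus carbachol response; detection: intracellular calcium fluorescence with Fluo-8; doses: single test compound dose, 3 µM nominal, 0.3% DMSO; schedule: dye 1 h 37 °C plus 30 min RT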
# TAAR1 agonist – human TAAR1 agonism; CHO RD-HGA16 TAAR1, Fluo-8 calcium fluorescence; vehicle wells 0%, saturating PEA agonist 100%; hit rate 0.99% among 360,000; Q96RJ0; activation, % at 3 µM; AID 624467;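 active = activation above the mean activation of all test compounds in the run plus 3 SD, cut at about 38% in these data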
#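 Test system: RD-HGA16 (CHO) cells co-expressing Gα16 and hTAAR1 / Benchmarks: DMSO vehicle as 0%, PEA at EC100 as 100% / Repeats: no replicates (n 1) / Measure: % activation from peak over basal fluorescence ratio, DMSO-to-PEA scaled / Timing: 17-24 h plating, Fluo-8 75 min 37 °C, 30 min RT / Technique: kinetic Fluo-8 calcium fluorescence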
# TAAR1 antag – antagonists of human TAAR1; Q96RJ0; CHO RD-HGA16 TAAR1, Fluo-8 calcium fluorescence, antagonist; inhibition, % at 3 µM; hit rate 1.5% among 360,000;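 active = inhibition above a per-plate cutoff, the mean inhibition of test compounds on that plate plus 3 SD, cut at about 49% in these data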;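 also: 0% = DMSO plus EC80 beta-PEA response and 100% = DMSO alone without agonist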
#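 Test system: CHO RD-HGA16 cells bearing hTAAR1 | Reagent: β-PEA, EC80 | Compound dosing: 3 µM, single point | Schedule: Dye loading 75 min at 37 °C, then 30 min room temperature | Signal: Calcium fluorescence with Fluo-8 | Evaluation: Percent inhibition of PEA-evoked calcium signal, max/basal emission ratio | Control set: DMSO-only wells and EC80 β-PEA-stimulated wells | Repeats: Singlicate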
# LANA-H2B inh – blocks KSHV LANA binding to histone H2A/H2B; inhibition, % (concentration not given with the values); cell-free LANA-H2A/H2B peptide, fluorescence polarization; hit rate 0.6% among 320,000; in the data active = inhibition mostly above about 10%, no sharp cut-off; inactive = mostly below about 6.7%
# nonsel antag count – nonselective antagonism, TAAR1 counter-screen | counterscreen cell line, calcium fluorescence, antagonist mode | shares compounds with TAAR1 antag | inhibition, % at 3 µM | hit rate 77% among 2,400 | AID 651780; in the data active = inhibition above about 22%;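 also: CHO-Ga16 host cells stimulated with ATP at an EC80 level; 0% = agonist EC80 plus vehicle and 100% = vehicle without agonist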
# TAAR1 ant conf – human TAAR1 antagonism, confirmed; shares compounds with TAAR1 antag; TAAR1-expressing cells, fluorescence antagonist read-out; inhibition, % at 3 µM; hit rate 40% among 2,400; AID 651785; in the data active = inhibition above about 49%;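 also: CHO-Ga16 host cells challenged with agonist PEA near its EC80; 0% = agonist at EC80 plus vehicle and 100% = vehicle with no agonist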
# Ga16 nonsel ag – counter-screen for TAAR1 antagonists: nonselective Ga16 agonists. shares compounds with TAAR1 antag. Ga16-expressing cells, calcium fluorescence, agonist counterscreen. activation, % at 3 µM. hit rate 18% among 2,400. AID 651953; in the data active = activation above about 12%;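 also: 0% = vehicle wells and 100% = saturating stimulus response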
# TAAR1 ag counter – TAAR1 agonism, antagonist counter-screen; activation, % at 3 µM; hTAAR1 cell line, fluorescence activation, agonist mode; hit rate 2% among 2,400; shares compounds with TAAR1 antag; in the data active = activation above about 37%;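 also: CHO cells stably expressing TAAR1 with calcium dye readout; 0% = DMSO vehicle and 100% = full agonist response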
# Active calls of the source: *; nt = no result given.
SMILES,TRPML3 agonist,GPR7 antagonist,zfTRPN1 agonist,TAAR1 agonist,TAAR1 antag,LANA-H2B inh,nonsel antag count,TAAR1 ant conf,Ga16 nonsel ag,TAAR1 ag counter
C=CCN=C1NC(c2ccccc2C(F)(F)F)C(C(=O)OC)=C(C)N1Cc1cccc(C(F)(F)F)c1 (centres undefined),nt,nt,nt,1,-8,nt,nt,nt,nt,nt
Cc1cc2c(c(C#N)c1C)NC=NC2C (centres undefined),nt,nt,nt,1,-14,nt,nt,nt,nt,nt
O=C(Nc1cccc(/C=C/c2nc3ccccc3c(=O)[nH]2)c1)c1ccccc1Cl,1,-14,0,10,68*,4,30*,48,12*,5
CN(Cc1ccccc1)c1nc2c(c(=O)n(C)c(=O)n2C)n1CCCc1ccccc1,-1,0,-3,9,49*,2,27*,52*,17*,40*
CCOC(=O)C1(Cc2ccccc2C)CCCN(C(=O)c2ccoc2)C1 (centres undefined),nt,6,nt,-1,-3,3,nt,nt,nt,nt
Cc1sc2ncnc(N3CCC(C(=O)NNC(=O)COc4ccc(Cl)cc4)CC3)c2c1C,nt,nt,nt,23,70*,nt,38*,42,12*,27
Cc1c(C(=O)NCc2ccccc2)sc(=O)n1Cc1ccccc1F,nt,nt,nt,1,12,nt,nt,nt,nt,nt
COc1cccc(N/C(N)=N/c2nc(CSc3ccccn3)cc(=O)[nH]2)c1,1,0,2,nt,nt,-10,nt,nt,nt,nt
O=C(c1cccs1)c1coc2ccc(O)c(CN3CCOCC3)c12,0,-4,0,-4,106*,-1,2,5,2,3
Cc1ccc2c(c1)-c1c(cnn1CC(=O)N1CCCN(Cc3ccccc3F)C1)CO2,0,2,2,14,75*,3,28*,52*,10,10
C=CCC[C@H](Cc1ccc(F)cc1)C(=O)OC[C@H](Cc1c[nH]c2ccccc12)NC(=O)[C@H](CC=C)CC(=O)NCCO,nt,nt,nt,25,73*,9,26*,44,6,7
Cn1c(=O)n(C)c2cc([N+](=O)[O-])c(N3CCN(S(=O)(=O)c4ccccc4)CC3)cc21,1,-5,3,22,62*,-6,26*,54*,15*,23
CC(C)CNC(=O)c1ccccc1NC(=O)Nc1ccccc1,0,0,-2,10,15,-1,nt,nt,nt,nt
O=C(CSc1nnnn1C1CCCC1)NCCc1ccccc1,0,-10,1,27,55*,2,10,73*,0,52*
COc1ccc(S(=O)(=O)N2CCC(C)CC2)cc1OC,nt,-15,nt,0,-15,5,nt,nt,nt,nt
CSc1cccc(NC(=O)N2CCc3ccc(NC(=O)c4ccccn4)cc3C2)c1,nt,8,nt,5,62*,2,40*,45,9,5
CC(=O)c1ccc(N2CCN(C(=O)CCCc3nc4ccccc4s3)CC2)cc1,1,-7,5,15,60*,0,34*,46,11,6
COc1ccc(NC(=O)CC2C(=O)N(C)C(=S)N2CCc2ccc(F)cc2)cc1 (centres undefined),2,0,3,19,58*,-2,31*,50*,14*,11
COC(=O)CCN(C)CCC(=O)OC,1,-14,1,0,-1,2,nt,nt,nt,nt
CC(=O)c1ccccc1OCc1ccc(S(=O)(=O)Cc2ccccc2)cc1,nt,-2,nt,12,74*,2,30*,42,9,15
CCOC(=O)[C@]12CCC=C1N(CCC1=CCCCC1)C(=O)[C@H](CC(=O)N1CCCCC1)C2,nt,nt,nt,4,-11,nt,nt,nt,nt,nt
Cc1cn2c(=O)c3ncn(C4OC(CO)C(O)C4O)c3n(C)c2n1 (centres undefined),nt,nt,nt,0,11,nt,nt,nt,nt,nt
